From ChEMBL document CHEMBL2203173 (J Med Chem, 2012)

How the values were obtained:
[1] = system: A549; experiment: Antiproliferative activity at human A549 cells after 72 hrs by MTT assay; format: functional, cell-based
[2] = system: DMS-53; experiment: Antiproliferative activity at human DMS53 cells after 72 hrs by MTT assay; format: functional, cell-based
[3] = system: SK-N-MC; experiment: Antiproliferative activity at human SK-N-MC cells after 72 hrs by MTT assay; format: functional, cell-based
[4] = system: SK-N-MC; experiment: Inhibition to 59Fe uptake from 59Fe-transferrin in human SK-N-MC cells at 25 uM after 3 hrs relative to Dp4eT
[5] = system: MRC5; experiment: Antiproliferative activity at human MRC5 cells after 72 hrs by MTT assay; format: functional, cell-based; conditions: MRC5, 72 h
[6] = system: SK-N-MC; experiment: Induction of 59Fe mobilization in human SK-N-MC cells at 25 uM after 3 hrs by gamma-scintillation counter; format: functional
How it was run: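 SK-N-MC cells prelabeled with 59Fe-transferrin (0.75 μM) for 3 h/37 °C, then washed four times on ice with ice-cold PBS. Cells reincubated with or without chelators (25 μM) for 3 h/37 °C. Released 59Fe given as % of cellular 59Fe. Mean ± SD of three experiments.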

[7] = system: SK-N-MC; experiment: Inhibition to 59Fe uptake from 59Fe-transferrin in human SK-N-MC cells at 25 uM after 3 hrs; format: functional; design: scale not given: the % may be the effect or the level left
How it was run: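 SK-N-MC cells labeled with 59Fe-transferrin (0.75 μM) for 3 h/37 °C with or without chelators (25 μM). Cells washed four times on ice with ice-cold PBS. Internalized 59Fe separated with Pronase (1 mg/mL) and expressed as % of control. Mean ± SD of three experiments.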

[8] = system: A549; experiment: Ratio of compound IC50 to DFO IC50 for human A549 cells; format: functional
How it was run: (§1)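 A549 human non-small cell lung carcinoma cells were exposed to agents for 72 h. IC50 is the concentration that inhibits cell growth to 50% of the untreated control. Values are mean ± SD of three experiments. The ratio is the compound IC50 divided by the IC50 of the reference chelator (DFO or NIH) from the same assay.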

[9] = system: A549; experiment: Ratio of compound IC50 to NIH IC50 for human A549 cells; format: functional; how it was run: as §1

Row | SMILES | IC50 ([1]; Homo sapiens, A549, 72 h) | IC50 [3] | IC50 ([2]; Homo sapiens, DMS-53, 72 h) | further results
1 | Nc1ccn([C@@H]2O[C@H](CO)[C@@H](O)C2(F)F)c(=O)n1 [GEMCITABINE] | 20 nM | – | 9 nM | –
2 | CCN(C)C(=S)N/N=C(\c1ccccc1)c1ccccn1 | – | 6 nM | – | –
3 | CCN(CC)C(=S)NN=C(c1ccccn1)c1ccccn1 | – | 5 nM | – | Ratio [4]: 2
4 | CC(=O)N(O)CCCCCNC(=O)CCC(=O)N(O)CCCCCNC(=O)CCC(=O)N(O)CCCCCN [DEFEROXAMINE] | 7500 nM | – | 10000 nM | IC50 [5]: > 10000 nM; Activity [6]: 15.2%; Activity [7]: 84%
5 | CCN(C)C(=S)NN=C(c1ccccn1)c1ccccn1 | – | 4 nM | – | Ratio IC50 [8]: 137; Ratio IC50 [9]: 137; IC50 ([1]; a549): 10 nM; IC50 ([2]; dms-53): 8 nM

The next lines start with results.

Row | IC50 ([1]; Homo sapiens, A549, 72 h) | IC50 [3] | SMILES | IC50 ([2]; Homo sapiens, DMS-53, 72 h) | further results
6 | 2200 nM | 1100 nM | O=C(N/N=C/c1c(O)ccc2ccccc12)c1ccncc1 | 1100 nM | IC50 [5]: > 10000 nM; Activity [6]: 44.9%; Activity [7]: 5.3%
7 | – | 11 nM | CCN(CC)C(=S)N/N=C(\c1ccccc1)c1ccccn1 | – | –
8 | – | 6 nM | CN(C(=S)NN=C(c1ccccn1)c1ccccn1)c1ccccc1 | – | –
